15 compounds from ChEMBL document CHEMBL4261524, “Succinct synthesis of saturated hydroxy fatty acids and in vitro evaluation of all hydroxylauric acids on FFA1, FFA4 and GPR84” (Medchemcomm, 2017) can be followed below.

Test [1] concerns the target T1, Free fatty acid receptor 4 (Homo sapiens, UniProt Q5NUL3).
T1 sequence (Q5NUL3 whole entry): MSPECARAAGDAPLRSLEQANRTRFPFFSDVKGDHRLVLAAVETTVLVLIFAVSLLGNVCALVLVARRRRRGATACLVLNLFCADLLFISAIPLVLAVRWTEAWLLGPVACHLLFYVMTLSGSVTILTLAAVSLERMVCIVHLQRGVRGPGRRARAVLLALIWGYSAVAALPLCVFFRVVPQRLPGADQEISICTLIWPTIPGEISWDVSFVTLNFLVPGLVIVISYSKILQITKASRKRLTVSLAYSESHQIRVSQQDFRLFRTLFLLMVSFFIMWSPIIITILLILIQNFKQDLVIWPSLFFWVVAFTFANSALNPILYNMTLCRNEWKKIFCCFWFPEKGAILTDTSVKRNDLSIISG
Put plainly: Agonist activity at N-terminal FLAG-tagged/C-terminal eYFP-fused human FFA4 receptor expressed in HEK293T cells assessed as induction of beta-arrestin-2 recruitment after 5 mins by BRET assay. The format is functional, cell-based.

Test [2] concerns the target T2, Free fatty acid receptor 1 (Homo sapiens, UniProt O14842). Briefly: Agonist activity at N-terminal FLAG-tagged/C-terminal eYFP-fused human FFA1 receptor expressed in HEK293T cells assessed as induction of beta-arrestin-2 recruitment at 100 uM after 15 mins by BRET assay relative to control. The format is functional, cell-based.
For test [3], the target named is T2, Free fatty acid receptor 1. Briefly: Agonist activity at N-terminal FLAG-tagged/C-terminal eYFP-fused human FFA1 receptor expressed in HEK293T cells assessed as induction of beta-arrestin-2 recruitment after 15 mins by BRET assay. It is filed as functional, cell-based.
Test [4] concerns the target T3, G-protein coupled receptor 84 (Homo sapiens, UniProt Q9NQS5). Put plainly: Agonist activity at N-terminal FLAG-tagged/C-terminal eYFP-fused human GPR84 expressed in CHO cell membranes assessed as induction of [35S]GTPgammaS binding after 1 hr by liquid scintillation counting method. The format is functional. In short, it runs like this:
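Membranes were prepared from FLAG-GPR84-eYFP-expressing cells by homogenization in 10 mM Tris-HCl pH 7.4 with 0.1 mM EDTA, a 1000 × g spin to clear debris, then a 38 000 × g pellet. 10 μg membrane was incubated 1 h at 30 °C in HEPES/MgCl2/NaCl buffer, pH 7.5, with 0.05% fatty-acid-free BSA, 1 μM GDP and 0.1 nM [35S]GTPγS. Binding was read on GF/C filters by scintillation counting; means ± SEM, n ≥ 3.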

Test [5] addresses T3, G-protein coupled receptor 84. Put plainly: Agonist activity at N-terminal FLAG-tagged/C-terminal eYFP-fused human GPR84 expressed in CHO cell membranes assessed as inhibition of forskolin-induced cAMP accumulation up to 100 uM preincubated for 20 mins followed by forskolin-induction and measured after 20 mins. It is filed as functional, cell-based.
Test [6] deals with T2, Free fatty acid receptor 1. Put plainly: Agonist activity at N-terminal FLAG-tagged/C-terminal eYFP-fused human FFA1 receptor expressed in Flp-In T-Rex 293 cells assessed as induction of Ca2+ mobilization after 45 mins by Fura2-AM dye-based fluorescence assay. The format is functional, cell-based.
Test [7] deals with T3, G-protein coupled receptor 84. Briefly: Agonist activity at N-terminal FLAG-tagged/C-terminal eYFP-fused human GPR84 expressed in CHO cell membranes assessed as inhibition of forskolin-induced cAMP accumulation preincubated for 20 mins followed by forskolin-induction and measured after 20 mins. It is filed as functional, cell-based.

Molecules are shown by their SMILES. Activity calls are given as the source filed them. No cut-off for these calls is given here. Some results are limits rather than exact numbers.

T2 sequence (O14842 whole entry, the tested form may be a part): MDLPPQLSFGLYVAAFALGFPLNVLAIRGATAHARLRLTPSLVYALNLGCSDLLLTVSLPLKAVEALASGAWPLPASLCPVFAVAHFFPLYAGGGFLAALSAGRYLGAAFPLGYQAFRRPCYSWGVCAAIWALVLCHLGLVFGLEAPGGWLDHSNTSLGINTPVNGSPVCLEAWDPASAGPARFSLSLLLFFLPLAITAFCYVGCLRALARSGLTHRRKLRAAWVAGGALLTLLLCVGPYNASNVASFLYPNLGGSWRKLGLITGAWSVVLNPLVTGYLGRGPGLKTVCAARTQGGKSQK
T3 sequence (Q9NQS5 whole entry, the tested form may be a part): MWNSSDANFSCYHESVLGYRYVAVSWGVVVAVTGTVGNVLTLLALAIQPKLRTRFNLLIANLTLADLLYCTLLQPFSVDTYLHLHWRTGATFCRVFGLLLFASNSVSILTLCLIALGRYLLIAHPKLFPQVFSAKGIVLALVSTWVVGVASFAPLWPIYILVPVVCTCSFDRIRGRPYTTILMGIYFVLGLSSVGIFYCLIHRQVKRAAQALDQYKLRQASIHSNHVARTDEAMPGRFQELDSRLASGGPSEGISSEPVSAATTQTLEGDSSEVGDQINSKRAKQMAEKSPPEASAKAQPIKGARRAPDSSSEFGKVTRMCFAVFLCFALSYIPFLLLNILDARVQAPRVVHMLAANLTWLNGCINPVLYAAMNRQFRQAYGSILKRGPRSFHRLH

Take `CCCCCCCCCC(O)CC(=O)O` (centres undefined): the EC50 in test [1] is over 100 µM; in test [3], over 100 µM; in test [4] it was 5.25 µM. The Activity in test [2] is under 25%.

For the compound `CCCCCCC(O)CCCCCCCCCCC(=O)O` (centres undefined), the EC50 in test [1] is 1.74 µM.

With `CCCCCCCC(O)CCCC(=O)O` (centres undefined), the EC50 in test [1], in test [3] and in test [4] was over 100 µM in each case.

Regarding `O=C(O)CCCCCCCCCCCO`, the EC50 in test [1] is over 100 µM; in test [3] it was over 100 µM; in test [4], 20.9 µM.

For `CCC(O)CCCCCCCCC(=O)O` (centres undefined), the concentration for a half-maximal effect (EC50) in test [1], in test [3] and in test [4] was over 100 µM throughout.

Regarding `CCCCC(O)CCCCCCC(=O)O` (centres undefined), the EC50 in test [1], in test [3] and in test [4] was over 100 µM throughout.

Turning to `CCCCCCCCCCCC(=O)O` [DODECANOATE], the EC50 was 7.59 µM in test [1], 11.5 µM in test [6], 8.71 µM in test [7] and 10.5 µM in test [4]. The inhibition result in test [5] is “inactive”.

As for `O=C(O)CCCCCCCCCCCCCCCO`, the EC50 in test [1] is 1.7 µM; in test [6] it was 20.9 µM.

Regarding `CCCC(O)CCCCCCCC(=O)O` (centres undefined), the EC50 in test [1], in test [3] and in test [4] was over 100 µM each time.

`CC(O)CCCCCCCCCC(=O)O` (centres undefined): the 50% effective concentration (EC50) in test [1], in test [3] and in test [4] was over 100 µM throughout.

On to `CCCCCC(O)CCCCCC(=O)O` (centres undefined), for which the EC50 in test [1], in test [3] and in test [4] was over 100 µM throughout.

Consider `CCCCCCCCC(O)CCC(=O)O` (centres undefined), for which the EC50 was over 100 µM in test [1], over 100 µM in test [3] and 38 µM in test [4].

As for `CCCCCCCCCCC(O)C(=O)O` (centres undefined), the half-maximal effective concentration (EC50) in test [1] is over 100 µM; in test [3], 6.76 µM; in test [4], 12.9 µM.

On to `CCCCCCC(O)CCCCC(=O)O` (centres undefined), for which the EC50 is over 100 µM in test [1], 18.6 µM in test [3] and over 100 µM in test [4].

As to `CCCCCC[C@@H](O)C/C=C\CCCCCCCC(=O)O`, the EC50 is 1.32 µM in test [1] and 11.5 µM in test [6].
